# Experiments:
# [1] = Cytotoxicity against human U87MG cells after 72 hrs by MTT assay; format: functional, cell-based, U-87MG ATCC; conditions: U-87 MG
# Summary of the method: (§1)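 Cells grown in MEM with 10% FBS; about 4 × 10³ cells per well, preincubated 24 h at 37 °C in 5% CO₂, then exposed to compound for 72 h. Each line tested three times; IC50 is mean of three determinations.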
# [2] = Cytotoxicity against human H460 cells after 72 hrs by MTT assay; conditions: NCI-H460, 72 h
# A549 = test: Cytotoxicity against human A549 cells after 72 hrs by MTT assay; format: functional, cell-based; conditions: A549, 72 h; summary of the method: as §1
# HT-29 = test: Cytotoxicity against human HT-29 cells after 72 hrs by MTT assay; conditions: HT-29, 72 h
# MKN-45 = test: Cytotoxicity against human MKN45 cells after 72 hrs by MTT assay; conditions: MKN-45, 72 h
smiles,measurement,setting,value
COc1cc2c(Oc3ccc(NC(=O)c4cc(-c5ccc(C(F)(F)F)cc5)ccn4)cc3F)ccnc2cc1OCCCN1CCCCC1,IC50,[1],1630 nM
same,IC50,[2],360 nM
same,IC50,A549,1640 nM
same,IC50,HT-29,230 nM
same,IC50,MKN-45,870 nM
COc1cc2c(Oc3ccc(NC(=O)c4cc(-c5ccccc5C)ccn4)cc3F)ccnc2cc1OCCCN1CCN(C)CC1,IC50,[1],2030 nM
same,IC50,[2],150 nM
same,IC50,A549,1330 nM
same,IC50,HT-29,180 nM
same,IC50,MKN-45,240 nM
COc1cc2c(Oc3ccc(NC(=O)c4nccc(-c5ccc(C)cc5)n4)cc3F)ccnc2cc1OCCCN1CCOCC1,IC50,[1],2400 nM
same,IC50,[2],300 nM
same,IC50,A549,2240 nM
same,IC50,HT-29,240 nM
same,IC50,MKN-45,310 nM
COc1cc2c(Oc3ccc(NC(=O)c4nccc(-c5ccc(F)cc5)n4)cc3F)ccnc2cc1OCCCN1CCCCC1,IC50,[2],240 nM
same,IC50,HT-29,120 nM
same,IC50,MKN-45,930 nM
COc1cc2c(Oc3ccc(NC(=O)c4cc(-c5ccc(C)cc5)ccn4)cc3F)ccnc2cc1OCCCN1CCOCC1,IC50,[1],6790 nM
same,IC50,[2],570 nM
same,IC50,A549,3450 nM
same,IC50,HT-29,290 nM
same,IC50,MKN-45,440 nM
COc1cc2c(Oc3ccc(NC(=O)c4cc(-c5ccccc5C)ccn4)cc3F)ccnc2cc1OCCCN1CCOCC1,IC50,[2],2130 nM
same,IC50,HT-29,1050 nM
same,IC50,MKN-45,1140 nM
COc1cc2c(Oc3ccc(NC(=O)c4nccc(-c5ccc(F)cc5)n4)cc3F)ccnc2cc1OCCCN1CCCC1,IC50,[1],1130 nM
same,IC50,[2],300 nM
same,IC50,A549,990 nM
same,IC50,HT-29,160 nM
same,IC50,MKN-45,490 nM
COc1cc2c(Oc3ccc(NC(=O)c4cc(-c5ccccc5)ccn4)cc3F)ccnc2cc1OCCCN1CCCCC1,IC50,[1],790 nM
same,IC50,[2],120 nM
same,IC50,A549,1800 nM
same,IC50,HT-29,270 nM
same,IC50,MKN-45,270 nM
COc1cc2c(Oc3ccc(NC(=O)c4nccc(-c5ccc(F)cc5F)n4)cc3F)ccnc2cc1OCCCN1CCN(C)CC1,IC50,[1],780 nM
same,IC50,[2],450 nM
same,IC50,A549,660 nM
same,IC50,HT-29,480 nM
same,IC50,MKN-45,440 nM
COc1cc2c(Oc3ccc(NC(=O)c4nccc(-c5ccc(C)cc5)n4)cc3F)ccnc2cc1OCCCN1CCCCC1,IC50,[1],1140 nM
same,IC50,[2],230 nM
same,IC50,A549,900 nM
same,IC50,HT-29,620 nM
same,IC50,MKN-45,580 nM
COc1cc2c(Oc3ccc(NC(=O)c4cc(-c5ccccc5F)ccn4)cc3F)ccnc2cc1OCCCN1CCCCC1,IC50,[2],130 nM
same,IC50,HT-29,320 nM
same,IC50,MKN-45,180 nM
COc1cc2c(Oc3ccc(NC(=O)c4cc(-c5ccccc5)ccn4)cc3F)ccnc2cc1OCCCN1CCN(C)CC1,IC50,[1],1010 nM
same,IC50,[2],91 nM
same,IC50,A549,340 nM
same,IC50,HT-29,82 nM
same,IC50,MKN-45,150 nM
COc1cc2c(Oc3ccc(NC(=O)c4nccc(-c5ccc(F)cc5F)n4)cc3F)ccnc2cc1OCCCN1CCCCC1,IC50,[1],780 nM
same,IC50,[2],550 nM
same,IC50,A549,470 nM
same,IC50,HT-29,400 nM
same,IC50,MKN-45,1120 nM
COc1ccc(-c2ccnc(C(=O)Nc3ccc(Oc4ccnc5cc(OCCCN6CCN(C)CC6)c(OC)cc45)c(F)c3)c2)c(OC)c1,IC50,[2],430 nM
same,IC50,HT-29,420 nM
same,IC50,MKN-45,330 nM
COc1cc2c(Oc3ccc(NC(=O)c4cc(-c5ccccc5)ccn4)cc3F)ccnc2cc1OCCCN1CCOCC1,IC50,[1],1280 nM
same,IC50,[2],350 nM
same,IC50,A549,3450 nM
same,IC50,HT-29,330 nM
same,IC50,MKN-45,280 nM
COc1cc2c(Oc3ccc(NC(=O)c4cc(-c5ccc(C(F)(F)F)cc5)ccn4)cc3F)ccnc2cc1OCCCN1CCN(C)CC1,IC50,[2],160 nM
same,IC50,HT-29,200 nM
same,IC50,MKN-45,330 nM
COc1ccc(-c2ccnc(C(=O)Nc3ccc(Oc4ccnc5cc(OCCCN6CCCCC6)c(OC)cc45)c(F)c3)c2)cc1,IC50,[2],200 nM
same,IC50,HT-29,690 nM
same,IC50,MKN-45,570 nM
COc1cc2c(Oc3ccc(NC(=O)c4cc(-c5ccc(F)cc5)ccn4)cc3F)ccnc2cc1OCCCN1CCOCC1,IC50,[2],1870 nM
same,IC50,HT-29,1000 nM
same,IC50,MKN-45,870 nM
COc1cc2c(Oc3ccc(NC(=O)c4nccc(-c5ccc(F)cc5)n4)cc3F)ccnc2cc1OCCCN1CCN(C)CC1,IC50,[1],910 nM
same,IC50,[2],63 nM
same,IC50,A549,680 nM
same,IC50,HT-29,42 nM
same,IC50,MKN-45,90 nM
COc1cc2c(Oc3ccc(NC(=O)c4cc(-c5ccc(F)cc5)ccn4)cc3F)ccnc2cc1OCCCN1CCCC1,IC50,[1],1780 nM
same,IC50,[2],370 nM
same,IC50,A549,1800 nM
same,IC50,HT-29,430 nM
same,IC50,MKN-45,350 nM
COc1cc2c(Oc3ccc(NC(=O)c4nccc(-c5ccc(C)cc5)n4)cc3F)ccnc2cc1OCCCN1CCN(C)CC1,IC50,[2],160 nM
same,IC50,HT-29,210 nM
same,IC50,MKN-45,340 nM
COc1cc2c(Oc3ccc(NC(=O)c4cc(-c5ccccc5)ccn4)cc3F)ccnc2cc1OCCCN1CCCC1,IC50,[1],1010 nM
same,IC50,[2],130 nM
same,IC50,A549,1580 nM
same,IC50,HT-29,120 nM
same,IC50,MKN-45,210 nM
COc1cc2c(Oc3ccc(NC(=O)c4cc(-c5ccccc5F)ccn4)cc3F)ccnc2cc1OCCCN1CCOCC1,IC50,[1],3030 nM
same,IC50,[2],680 nM
same,IC50,A549,3990 nM
same,IC50,HT-29,400 nM
same,IC50,MKN-45,1310 nM
COc1cc2c(Oc3ccc(NC(=O)c4cc(-c5ccc(C)cc5)ccn4)cc3F)ccnc2cc1OCCCN1CCCCC1,IC50,[2],160 nM
same,IC50,HT-29,340 nM
same,IC50,MKN-45,1670 nM
COc1cc2c(Oc3ccc(NC(=O)c4cc(-c5ccccc5F)ccn4)cc3F)ccnc2cc1OCCCN1CCCC1,IC50,[1],610 nM
same,IC50,[2],140 nM
same,IC50,A549,430 nM
same,IC50,HT-29,230 nM
same,IC50,MKN-45,230 nM
COc1cc2c(Oc3ccc(NC(=O)c4nccc(-c5ccccc5)n4)cc3F)ccnc2cc1OCCCN1CCOCC1,IC50,[1],1350 nM
same,IC50,[2],240 nM
same,IC50,A549,510 nM
same,IC50,HT-29,150 nM
same,IC50,MKN-45,260 nM
COc1cc2c(Oc3ccc(NC(=O)c4cc(-c5ccc(C(F)(F)F)cc5)ccn4)cc3F)ccnc2cc1OCCCN1CCCC1,IC50,[2],250 nM
same,IC50,HT-29,720 nM
same,IC50,MKN-45,260 nM
COc1cc2c(Oc3ccc(NC(=O)c4cc(-c5ccc(C)cc5)ccn4)cc3F)ccnc2cc1OCCCN1CCCC1,IC50,[1],560 nM
same,IC50,[2],160 nM
same,IC50,A549,1060 nM
same,IC50,HT-29,350 nM
same,IC50,MKN-45,440 nM
COc1cc2c(Oc3ccc(NC(=O)c4nccc(-c5ccc(F)cc5F)n4)cc3F)ccnc2cc1OCCCN1CCOCC1,IC50,[2],1030 nM
same,IC50,HT-29,2190 nM
same,IC50,MKN-45,960 nM
COc1ccc(-c2ccnc(C(=O)Nc3ccc(Oc4ccnc5cc(OCCCN6CCCC6)c(OC)cc45)c(F)c3)c2)cc1,IC50,[2],200 nM
same,IC50,HT-29,350 nM
same,IC50,MKN-45,150 nM
COc1cc2c(Oc3ccc(NC(=O)c4nccc(-c5ccc(F)cc5)n4)cc3F)ccnc2cc1OCCCN1CCOCC1,IC50,[2],220 nM
same,IC50,HT-29,110 nM
same,IC50,MKN-45,360 nM
COc1ccc(-c2ccnc(C(=O)Nc3ccc(Oc4ccnc5cc(OCCCN6CCOCC6)c(OC)cc45)c(F)c3)c2)c(OC)c1,IC50,[2],12700 nM
same,IC50,HT-29,1530 nM
same,IC50,MKN-45,6680 nM
COc1cc2c(Oc3ccc(NC(=O)c4nccc(-c5ccccc5)n4)cc3F)ccnc2cc1OCCCN1CCCC1,IC50,[2],1120 nM
same,IC50,HT-29,390 nM
same,IC50,MKN-45,1360 nM
COc1ccc(-c2ccnc(C(=O)Nc3ccc(Oc4ccnc5cc(OCCCN6CCN(C)CC6)c(OC)cc45)c(F)c3)c2)cc1,IC50,[2],370 nM
same,IC50,HT-29,390 nM
same,IC50,MKN-45,250 nM
COc1cc2c(Oc3ccc(NC(=O)c4cc(-c5ccccc5F)ccn4)cc3F)ccnc2cc1OCCCN1CCN(C)CC1,IC50,[2],140 nM
same,IC50,HT-29,220 nM
same,IC50,MKN-45,150 nM
COc1cc2c(Oc3ccc(NC(=O)c4cc(-c5ccc(C(F)(F)F)cc5)ccn4)cc3F)ccnc2cc1OCCCN1CCOCC1,IC50,[2],52700 nM
same,IC50,HT-29,5070 nM
same,IC50,MKN-45,78800 nM
COc1ccc(-c2ccnc(C(=O)Nc3ccc(Oc4ccnc5cc(OCCCN6CCOCC6)c(OC)cc45)c(F)c3)c2)cc1,IC50,[2],3120 nM
same,IC50,HT-29,1340 nM
same,IC50,MKN-45,1150 nM
COc1cc2c(Oc3ccc(NC(=O)c4cc(-c5ccc(F)cc5)ccn4)cc3F)ccnc2cc1OCCCN1CCN(C)CC1,IC50,[2],430 nM
same,IC50,HT-29,1460 nM
same,IC50,MKN-45,510 nM
COc1cc2c(Oc3ccc(NC(=O)c4nccc(-c5ccccc5)n4)cc3F)ccnc2cc1OCCCN1CCCCC1,IC50,[2],330 nM
same,IC50,HT-29,260 nM
same,IC50,MKN-45,1030 nM
COc1cc2c(Oc3ccc(NC(=O)c4cc(-c5ccc(F)cc5)ccn4)cc3F)ccnc2cc1OCCCN1CCCCC1,IC50,[1],12500 nM
same,IC50,[2],250 nM
same,IC50,A549,10100 nM
same,IC50,HT-29,1370 nM
same,IC50,MKN-45,1240 nM
COc1cc2c(Oc3ccc(NC(=O)c4nccc(-c5ccc(C)cc5)n4)cc3F)ccnc2cc1OCCCN1CCCC1,IC50,[2],440 nM
same,IC50,HT-29,670 nM
same,IC50,MKN-45,240 nM
COc1ccc(-c2ccnc(C(=O)Nc3ccc(Oc4ccnc5cc(OCCCN6CCCC6)c(OC)cc45)c(F)c3)c2)c(OC)c1,IC50,[2],520 nM
same,IC50,HT-29,630 nM
same,IC50,MKN-45,740 nM
COc1cc2c(Oc3ccc(NC(=O)c4cc(-c5ccccc5C)ccn4)cc3F)ccnc2cc1OCCCN1CCCC1,IC50,[2],420 nM
same,IC50,HT-29,1150 nM
same,IC50,MKN-45,440 nM

# Reference: ChEMBL document CHEMBL2434847, “Design, synthesis, and structure-activity relationships of novel 6,7-disubstituted-4-phenoxyquinoline derivatives as potential antitumor agents” (Eur J Med Chem, 2013)
